Source: ChEMBL document CHEMBL1154846, “Micropeptins from an Israeli fishpond water bloom of the cyanobacterium Microcystis sp” (J Nat Prod, 2010)
Active and inactive are the calls of the source. No cut-off for these calls is given here.

Columns and labels:
Prothrombin = Prothrombin (Homo sapiens, UniProt P00734); assay: Inhibition of thrombin after 20 mins
Outline: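 Thrombin in 0.2 M Tris-HCl, pH 8, preincubated with sample (DMSO, 1 mg/mL stock) at 25 °C for 5 min. Z-Gly-Pro-Arg-4MβNA substrate (0.5 mg/mL stock in Tris buffer) then added. Reaction kinetics read at 405 nm, 37 °C, for 20 min; IC50 reported.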

[1] = Inhibition of trypsin after 30 mins
Outline: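 Trypsin stock 1 mg/mL in 0.05 M Tris-HCl/100 mM NaCl/1 mM CaCl2, pH 7.5. Sample (1 mg/mL DMSO stock) preincubated with enzyme at 37 °C for 10 min. BAPNA substrate (stock in 1:9 DMSO/Tris buffer) then added. Kinetics at 405 nm, 37 °C, for 30 min, giving IC50.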

[2] = biological target: Chymotrypsin-like elastase family member 1 (Homo sapiens) (UniProt Q9UNI1); assay: Inhibition of elastase after 20 mins
Outline: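 Elastase stock 75 mg/mL in 0.2 M Tris-HCl, pH 8. Sample (1 mg/mL DMSO stock) preincubated with enzyme in buffer at 30 °C for 20 min. N-Suc-Ala-Ala-Ala-p-nitroanilide substrate (1 mg/mL stock in Tris buffer) then added. Kinetics read at 405 nm, 37 °C, for 20 min.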

[3] = Inhibition of chymotrypsin after 30 mins
Outline: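 Commercial chymotrypsin, 10 mg/mL stock in 0.05 M Tris-HCl/100 mM NaCl/1 mM CaCl2, pH 7.5. Sample (1 mg/mL DMSO stock) preincubated with enzyme in buffer at 37 °C for 10 min. Suc-Gly-Gly-p-nitroanilide substrate (1 mg/mL stock in Tris buffer) then added. Reaction kinetics followed at 405 nm, 37 °C, for 30 min.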

Chymotrypsin-like elastase family member 1 (Homo sapiens), sequence (Q9UNI1 whole entry): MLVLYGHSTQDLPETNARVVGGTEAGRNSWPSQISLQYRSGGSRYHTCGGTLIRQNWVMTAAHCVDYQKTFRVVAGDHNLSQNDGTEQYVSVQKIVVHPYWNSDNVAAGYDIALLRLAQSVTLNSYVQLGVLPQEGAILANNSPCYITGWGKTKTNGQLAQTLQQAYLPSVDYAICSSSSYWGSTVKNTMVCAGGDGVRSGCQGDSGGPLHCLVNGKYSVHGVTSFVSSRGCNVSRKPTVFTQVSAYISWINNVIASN

Row | SMILES | Activity (Prothrombin) | IC50 [1] [µM] | Activity [2] | Activity [3] | IC50 (Prothrombin) [µM]
1 | CC[C@H](C)[C@@H]1NC(=O)[C@H](Cc2ccccc2)N(C)C(=O)[C@H]([C@@H](C)CC)N2C(=O)[C@H](CC[C@H]2O)NC(=O)[C@H](CCCNC(=N)N)NC(=O)[C@@H](NC(=O)[C@@H](COS(=O)(=O)O)OS(=O)(=O)O)[C@@H](C)OC1=O [CYANOPEPTOLIN SS] |  | 2.9 | inactive | inactive | 
2 | CC[C@H](C)[C@@H]1NC(=O)[C@H](Cc2ccccc2)N(C)C(=O)[C@H]([C@@H](C)CC)N2C(=O)[C@H](CC[C@H]2O)NC(=O)[C@H](CCCN=C(N)N)NC(=O)[C@@H](NC(=O)[C@@H](COS(=O)(=O)O)OS(=O)(=O)O)[C@@H](C)OC1=O [CYANOPEPTOLIN SS] |  |  |  |  | 45.2
3 | CC[C@H](C)[C@@H]1NC(=O)[C@H](Cc2ccccc2)N(C)C(=O)[C@H]([C@@H](C)CC)N2C(=O)[C@H](CC[C@H]2O)NC(=O)[C@H](CCCNC(=N)N)NC(=O)[C@@H](NC(=O)[C@H](O)CO)[C@@H](C)OC1=O | inactive | 2.6 | inactive | inactive | 
4 | CC[C@H](C)[C@@H]1NC(=O)[C@H](Cc2ccccc2)N(C)C(=O)[C@H]([C@@H](C)CC)N2C(=O)[C@H](CC[C@H]2O)NC(=O)[C@H](CCCNC(=N)N)NC(=O)[C@@H](NC(=O)[C@H](O)COS(=O)(=O)O)[C@@H](C)OC1=O [CYANOPEPTOLIN S] | inactive | 4.1 | inactive | inactive | 
5 | CC[C@H](C)[C@@H]1NC(=O)[C@H](Cc2ccccc2)N(C)C(=O)[C@H]([C@@H](C)CC)N2C(=O)[C@H](CC[C@H]2OC)NC(=O)[C@H](CCCNC(=N)N)NC(=O)[C@@H](N)[C@@H](C)OC1=O | inactive |  | inactive | inactive | 
6 | CC[C@H](C)[C@@H]1NC(=O)[C@H](Cc2ccccc2)N(C)C(=O)[C@H]([C@@H](C)CC)N2C(=O)[C@H](CC[C@H]2OC)NC(=O)[C@H](CCCNC(=N)N)NC(=O)[C@@H](NC(=O)[C@H](O)CO)[C@@H](C)OC1=O |  | 0.6 | inactive | inactive | 52.9

More lines, main results first:

Row | Activity (Prothrombin) | IC50 [1] [µM] | Activity [2] | Activity [3] | SMILES | IC50 (Prothrombin) [µM]
7 | inactive | 24.2 | inactive | inactive | CC[C@H](C)[C@@H]1NC(=O)[C@H](Cc2ccccc2)N(C)C(=O)[C@H]([C@@H](C)CC)N2C(=O)[C@H](CC[C@H]2O)NC(=O)[C@H](CCCNC(=N)N)NC(=O)[C@@H](NC(=O)[C@@H](CO)OS(=O)(=O)O)[C@@H](C)OC1=O | 
8 | inactive | 7.4 | inactive | inactive | CC[C@H](C)[C@@H]1NC(=O)[C@H](Cc2ccccc2)N(C)C(=O)[C@H]([C@@H](C)CC)N2C(=O)[C@H](CC[C@H]2OC)NC(=O)[C@H](CCCNC(=N)N)NC(=O)[C@@H](NC(=O)[C@@H](CO)OS(=O)(=O)O)[C@@H](C)OC1=O | 
9 | inactive | 1.5 | inactive | inactive | CC[C@H](C)[C@@H]1NC(=O)[C@H](Cc2ccccc2)N(C)C(=O)[C@H]([C@@H](C)CC)N2C(=O)[C@H](CC[C@H]2OC)NC(=O)[C@H](CCCNC(=N)N)NC(=O)[C@@H](NC(=O)[C@H](O)COS(=O)(=O)O)[C@@H](C)OC1=O | 
10 | inactive | 1.6 | inactive | inactive | CC[C@H](C)[C@@H]1NC(=O)[C@H](Cc2ccccc2)N(C)C(=O)[C@H]([C@@H](C)CC)N2C(=O)[C@H](CC[C@H]2OC)NC(=O)[C@H](CCCNC(=N)N)NC(=O)[C@@H](NC(=O)[C@@H](COS(=O)(=O)O)OS(=O)(=O)O)[C@@H](C)OC1=O | 
